Data on one molecule can be found in ChEMBL document CHEMBL3425405, “Discovery of Small Molecules for Up-Regulating the Translation of Antiamyloidogenic Secretase, a Disintegrin and Metalloproteinase 10 (ADAM10), by Binding to the G-Quadruplex-Forming Sequence in the 5' Untranslated Region (UTR) of Its mRNA” (J Med Chem, 2015).

Activity calls are given as the source filed them. No cut-off for these calls is given here.

The test system of test [1] is HEK-APP. Briefly: Binding affinity to ADAM10 A10-RNA QGRS (unknown origin) transfected in HEK-APP cells assessed as increase in ADAM10 protein expression at 1 uM after 48 hrs by Western blotting method. In kind it is cell-based. The gist of the method:
(§1)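 HEK-APP cells (DMEM, 10% FBS, 2 mM glutamine, 0.2 mg/mL G418) treated with 0, 0.5, 0.75, 1 or 1.5 μM compound for 48 h. Lysates in Tris/NaCl/EDTA/1% Triton buffer immunoblotted for ADAM10, APP and β-actin; conditioned medium blotted for sAPPα. Signal by densitometry, normalized to β-actin, relative to blank control; mean ± SD, three independent experiments.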
A general note: In western blotting, separated proteins are transferred to a membrane and probed.

Test [2] concerns HEK293. Briefly: Reduction in Abeta40 protein production in APP expressing HEK cells at 0.5 to 1.5 uM after 48 hrs by ELISA method. Format: functional, cell-based. To be noted: Homo sapiens. In a few lines: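 HEK-APP cells treated 48 h with increasing compound concentrations (0.75, 1, 1.5 μM). Secreted Aβ40 in equal amounts of conditioned medium quantified by sandwich ELISA. Values expressed relative to blank control; mean ± SD of three independent experiments.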
(In general: In an ELISA, binding on a coated surface is turned into a signal by an enzyme label.)

Test [3] deals with HEK293. Briefly: Effect on APP protein expression in APP expressing HEK cells at 0.5 to 1.5 uM after 48 hrs by Western blotting method. Format: functional, cell-based. To be noted: Homo sapiens. The gist of the method:
as §1

Another test has as its system HeLa. Briefly: Binding affinity to ADAM10 A10-RNA QGRS (unknown origin) transfected in human HeLa cells assessed as increase in ADAM10 translation efficiency at 0.5 uM after 24 hrs by Renilla/firefly dual luciferase reporter assay. In kind it is cell-based. In a few lines:
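HeLa cells transfected with 0.8 μg A10-Wt, A10-Mut or A10-Del plasmid (G-quadruplex motif upstream of Renilla in psiCHECK-2). Screening: 24 h at a single 2 μM concentration. Follow-up: plasmid for 12 h, then 0, 0.5, 1 or 2.5 μM for 24 h. Renilla normalized to firefly, relative to untreated control; mean ± SD of three independent measurements.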
(In general: A reporter such as luciferase makes a cellular process visible.)

Test [4] relates to HEK-APP. The test can be described thus: Binding affinity to ADAM10 A10-RNA QGRS (unknown origin) transfected in HEK-APP cells assessed as increase in sAPPalpha level at 1.5 uM after 48 hrs by Western blotting method. In kind it is cell-based. In a few lines:
as §1

Test [5] in a line: Selectivity index, ratio of affinity to N-Ras RNA QGRS (unknown origin) to ADAM10 A10-Wt RNA QGRS (unknown origin) by Renilla/firefly dual luciferase reporter assay.

For the molecule `CCn1c2ccccc2c2cc(/C=C/c3cc(N4CCN(C)CC4)c4ccccc4[n+]3C)ccc21.[I-]`, the Activity with HEK-APP [1] is 76.8%; with HEK293 [2], “Dose-dependent effect”; with HeLa it was 14.1%. In the test on HEK293 [3], the outcome was inactive. Moreover, the fold change (FC) in the test with HEK-APP [4] amounted to 3.3. The Selectivity Index in test [5] is 3.
